In ChEMBL document CHEMBL1125283, “Improvement in potency of an oxytocin antagonist after systematic substitutions with L-tryptophan” (J Med Chem, 1991):
Numbered stars: 1 amine (or outer) side, 2 acyl side, 3 side chain; on linkers, the order of the positions; unused ones are H or OH. Bridge positions count the residues as written; N and C are the ends. Square brackets hold non-standard residues; d marks the D form. Peptide text beside a SMILES is read from it. X1 = O=C(CC1(S[*:2])CCCCC1)[*:1]

Legend:
Rattus norvegicus [1] = organism: Rattus norvegicus; test: Compound was evaluated for the competitive antagonism to Arginine vasopressin (AVP) in rat antidiuretic assay; format: functional, organism-based; conditions: Urine, read-out: pA2 (converted)
Summary of the method: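 Water-loaded rats under ethanol anesthesia; antidiuretic response to AVP standard. In vivo pA2 estimated by dividing the effective dose (molar level of antagonist halving the agonist response) by an estimated distribution volume of 67 mL/kg.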

Rattus norvegicus [2] = organism: Rattus norvegicus; test: Competitive antagonist activity on oxytocin contractile action in isolated rat uterus; format: functional; conditions: read-out: pA2 (converted)
Summary of the method: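 Uteri isolated from rats in natural estrus, bathed in Van Dyke-Hastings solution with 0.5 mM Mg2+. Isometric contractions to OT doses recorded by force-displacement transducer; response quantified as integrated area under peaks. Synthetic OT (450 units/mg) standard. pA2 by Schild method from at least four separate assays; mixed agonist/antagonist potencies approximated.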

| Structure (SMILES) | Kb (Rattus norvegicus [1]) [nM] | Kb (Rattus norvegicus [2]) [nM] |
| --- | --- | --- |
| CC[C@H](C)[C@@H]1NC(=O)[C@@H](Cc2c[nH]c3ccccc23)NC(=O)CC2(CCCCC2)SSC[C@@H](C(=O)N2CCC[C@H]2C(=O)N[C@@H](CCCN=C(N)N)C(=O)N[C@@H](Cc2c[nH]c3ccccc23)C(N)=O)NC(=O)[C@H](CC(N)=O)NC(=O)[C@H](CCC(N)=O)NC1=O | > 1000 | 9.33 |
| CC[C@H](C)[C@@H]1NC(=O)[C@@H](Cc2c[nH]c3ccccc23)NC(=O)CC2(CCCCC2)SSC[C@@H](C(=O)N2CCC[C@H]2C(=O)N[C@@H](Cc2c[nH]c3ccccc23)C(=O)NCC(N)=O)NC(=O)[C@H](CC(N)=O)NC(=O)[C@H](CCC(N)=O)NC1=O | > 1000 | 6.03 |
| CC[C@H](C)[C@H](NC(=O)[C@@H](Cc1c[nH]c2ccccc12)NC(=O)CC12CC3CC(CC(C3)C1)C2)C(=O)N[C@@H](CCC(N)=O)C(=O)N[C@@H](CC(N)=O)C(=O)N[C@H](C(=O)N1CCC[C@H]1C(=O)N[C@@H](CCCN=C(N)N)C(=O)NCC(N)=O)C(C)C |  | 4270 |
| CC[C@H](C)[C@@H]1NC(=O)[C@@H](Cc2c[nH]c3ccccc23)NC(=O)CC2(CCCCC2)SSC[C@@H](C(=O)N2CCC[C@H]2C(=O)N[C@@H](CCCN=C(N)N)C(=O)N[C@@H](Cc2cn(C=O)c3ccccc23)C(N)=O)NC(=O)[C@H](CC(N)=O)NC(=O)[C@H](CCC(N)=O)NC1=O |  | 21.4 |
| CC[C@H](C)[C@H](NC(=O)[C@@H](Cc1c[nH]c2ccccc12)NC(=O)CC12CC3CC(CC(C3)C1)C2)C(=O)N[C@@H](CCC(N)=O)C(=O)N[C@@H](CC(N)=O)C(=O)N[C@@H](Cc1c[nH]c2ccccc12)C(=O)N1CCC[C@H]1C(=O)N[C@@H](CCCN=C(N)N)C(=O)NCC(N)=O |  | 302 |
| CC[C@H](C)[C@@H]1NC(=O)[C@@H](Cc2c[nH]c3ccccc23)NC(=O)CC2(CCCCC2)SSC[C@@H](C(=O)N2c3ccccc3C[C@H]2C(=O)N[C@@H](CCCN=C(N)N)C(=O)NCC(N)=O)NC(=O)[C@H](CC(N)=O)NC(=O)[C@H](CCC(N)=O)NC1=O |  | 12 |
| CC[C@H](C)[C@@H]1NC(=O)[C@@H](Cc2c[nH]c3ccccc23)NC(=O)CC2(CCCCC2)SSC[C@@H](C(=O)N[C@@H](Cc2c[nH]c3ccccc23)C(=O)N[C@@H](CCCN=C(N)N)C(=O)NCC(N)=O)NC(=O)[C@H](CC(N)=O)NC(=O)[C@H](CCC(N)=O)NC1=O | > 1580 | 8.71 |
| CC[C@H](C)[C@H](NC(=O)[C@@H](Cc1c[nH]c2ccccc12)NC(=O)[C@H](Cc1c[nH]c2ccccc12)NC(C)=O)C(=O)N[C@@H](CCC(N)=O)C(=O)N[C@@H](CC(N)=O)C(=O)N[C@H](C(=O)N1CCC[C@H]1C(=O)N[C@@H](CCCN=C(N)N)C(=O)NCC(N)=O)C(C)C |  | 3720 |
| CC[C@H](C)[C@@H]1NC(=O)[C@H](Cc2c[nH]c3ccccc23)NC(=O)CC2(CCCCC2)SSC[C@@H](C(=O)N2CCC[C@H]2C(=O)N[C@@H](CCCN=C(N)N)C(=O)NCC(N)=O)NC(=O)[C@H](CC(N)=O)NC(=O)[C@H](CCC(N)=O)NC1=O (WIQNCPRG-NH2; linker N-5 via X1) |  | 316 |
| CC[C@H](C)[C@@H]1NC(=O)[C@@H](Cc2c[nH]c3ccccc23)NC(=O)CC2(CCCCC2)SSC[C@@H](C(=O)N2CCC[C@H]2C(=O)N[C@@H](CCCN=C(N)N)C(=O)NCC(N)=O)NC(=O)[C@H](CC(N)=O)NC(=O)[C@H](CCC(N)=O)NC1=O ([dW]IQNCPRG-NH2; linker N-5 via X1) | > 1260 |  |
